Measured values: ChEMBL document CHEMBL4152271, “Polypharmacological profile of 1,2-dihydro-2-oxo-pyridine-3-carboxamides in the endocannabinoid system” (Eur J Med Chem, 2018)
The source made the active and inactive calls. The rule behind the calls is not given here.

Columns and labels:
Cannabinoid receptor 2 [1] = molecular target: T1, Cannabinoid receptor 2 (Homo sapiens, UniProt P34972); experiment: Displacement of [3H]-CP55940 from human CB2 receptor expressed in CHO cell membranes after 90 mins
T1 sequence (P34972 whole entry): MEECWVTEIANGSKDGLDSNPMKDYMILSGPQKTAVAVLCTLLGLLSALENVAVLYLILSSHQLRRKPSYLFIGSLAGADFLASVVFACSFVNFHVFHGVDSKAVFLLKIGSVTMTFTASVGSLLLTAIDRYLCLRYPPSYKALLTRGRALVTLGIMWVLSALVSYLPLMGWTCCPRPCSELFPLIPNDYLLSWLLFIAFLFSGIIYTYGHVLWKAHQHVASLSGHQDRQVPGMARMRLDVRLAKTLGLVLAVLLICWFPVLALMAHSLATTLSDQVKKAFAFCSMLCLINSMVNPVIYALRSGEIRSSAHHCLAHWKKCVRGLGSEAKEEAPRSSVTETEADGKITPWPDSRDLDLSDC
Outline: (§1)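 Membranes expressing hCB1 or hCB2 (stably transfected CHO) in 50 mM Tris-HCl, 2.5 mM EDTA, 5 mM MgCl₂, 0.5% fatty acid-free BSA, pH 7.4. Nonspecific binding with 10 µM […]. GF/B filtration, radioactivity counted, Ki derived. Mean ± SD, at least 3 experiments in triplicate.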

Homo sapiens = species: Homo sapiens; experiment: Selectivity ratio of Ki for human CB1 receptor to Ki for human CB2 receptor
Outline: as §1, with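 “7.4. Incubated with compound and 0.5 nM [³H]CP55,940 for 90 min at 30 °C.” for “7.4.”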

Cannabinoid receptor 1 = Cannabinoid receptor 1 (Homo sapiens, UniProt P21554); experiment: Agonist activity at human CB1 receptor expressed in CHO cell membranes after 90 mins by [35S]GTPgammaS binding assay; format: functional, cell-based
Sequence of Cannabinoid receptor 1 (P21554 whole entry): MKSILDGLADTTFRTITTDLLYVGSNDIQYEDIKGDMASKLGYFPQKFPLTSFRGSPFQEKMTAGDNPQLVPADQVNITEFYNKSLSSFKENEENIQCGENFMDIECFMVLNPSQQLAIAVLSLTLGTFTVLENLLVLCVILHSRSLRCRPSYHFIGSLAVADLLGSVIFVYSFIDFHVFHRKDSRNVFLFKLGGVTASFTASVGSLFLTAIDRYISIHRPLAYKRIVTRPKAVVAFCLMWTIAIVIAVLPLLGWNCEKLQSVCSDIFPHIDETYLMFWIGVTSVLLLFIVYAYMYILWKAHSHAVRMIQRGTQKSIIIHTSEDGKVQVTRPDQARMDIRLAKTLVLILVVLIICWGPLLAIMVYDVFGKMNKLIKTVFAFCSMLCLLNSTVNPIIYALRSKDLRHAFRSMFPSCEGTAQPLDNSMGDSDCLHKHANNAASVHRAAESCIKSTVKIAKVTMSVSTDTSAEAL

Cannabinoid receptor 2 [2] = molecular target: T1, Cannabinoid receptor 2; experiment: Agonist activity at human CB2 receptor expressed in CHO cell membranes after 90 mins by [35S]GTPgammaS binding assay; format: functional
Outline: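 Membranes (5 µg) of hCB2-expressing cells in 50 mM Tris-HCl, 3 mM MgCl₂, 0.2 mM EDTA, 100 mM NaCl, 0.5% fatty acid-free BSA, pH 7.4, with 10 µM GDP and 0.1 nM [³⁵S]GTPγS. Kept on ice, started by vehicle or compound, 90 min at 30 °C. Nonspecific binding with 10 µM GTPγS. Filtered on GF/B, radioactivity counted. At least three experiments in triplicate, mean ± SD.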

U-937 [3] = experiment: Inhibition of [ethanolamine-1-3H]AEA/unlabeled AEA uptake in human U937 cells preincubated for 15 mins followed by [ethanolamine-1-3H]AEA/unlabeled AEA addition and measured after 15 mins by scintillation counting method; format: functional, cell-based
Outline: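 Intact U937 cells (0.5x10⁶ per sample) in RPMI, preincubated with compound for 15 min at 37 °C. Then 1 nM [ethanolamine-1-³H]AEA plus unlabeled AEA (final 100 nM) added for 15 min. Stopped by rapid filtration and ice-cold PBS/1% BSA washes, radioactivity counted. At least three experiments in triplicate, mean ± SD.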

U-937 [4] = experiment: Cytotoxicity against human U937 cells assessed as decrease in cell viability at 0.6 to 40 uM after 48 hrs by MTT assay; format: functional, cell-based
Outline: (§2)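 U251MG (EMEM, 10% FBS) or U937 (RPMI 1640, 10% FBS) cells plated at 4x10³/well for 24h, then exposed to compounds (0–40 µM) for 48 h at 37°C. MTT reduction, formazan read at 595 nm. Viability as % of untreated control. Five independent experiments in triplicate, mean ± SD, ANOVA with Bonferroni.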

U-251 = experiment: Cytotoxicity against human U251MG cells assessed as decrease in cell viability at 0.6 to 40 uM after 48 hrs by MTT assay; format: functional, cell-based; outline: as §2

Row | SMILES | Ki (Cannabinoid receptor 2 [1]) | Ratio Ki (Homo sapiens) | EC50 (Cannabinoid receptor 1) | EC50 (Cannabinoid receptor 2 [2]) | IC50 (U-937 [3]) | Activity (U-937 [4]) | Activity (U-251)
1 | Cc1c(Br)cn(Cc2ccc(F)cc2)c(=O)c1C(=O)NC1CCCCCC1 | 3.5 nM | 0.65 | 1.4 nM | 1.1 nM | 930 nM | Active | inactive
2 | COc1ccc(-c2cn(Cc3ccc(F)cc3)c(=O)c(C(=O)NC3CCCCCC3)c2C)cc1 | 7.9 nM | 2 to 54 | 96 nM | – | 280 nM | Active | inactive
3 | Cc1c(Br)cnc(OCc2ccc(F)cc2)c1C(=O)NC1CCCCCC1 | 606 nM | 0.18 | 182 nM | 687 nM | 620 nM | Active | inactive
